Entries after “also recorded” stand apart in the source; their conditions may differ.
How the values were obtained:
[1] = tested on: PTZ-induced larvae of zebrafish; experiment: Behavioural assessment in PTZ-induced epilepsy zebrafish larvae; assay type: in vivo, zebrafish (Danio rerio)
[2] = cited from earlier work
[3] = tested on: zebrafish larvae; settings: cited from earlier work
[4] = tested on: wild-type (WT) zebrafish embryos; experiment: Toxicity profiling of embryo zebrafish; assay type: in vivo, zebrafish (Danio rerio)
Summary of the method: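 Wild-type embryos were exposed from 5 hpf to the test compound at 0, 4.29, 8.58, 12.86, 17.15 and 21.44 μM, serially diluted from a 1 mM DMSO stock. Triplicates had 10 embryos each (n = 30). Mortality was scored daily, with LC50 at 72 hpf. Spontaneous coils were counted for 1 min at 24 hpf after 5 min habituation. Percent hatched was scored at 72 hpf. Data are mean ± SEM, analysed by one-way ANOVA with Tukey.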

[5] = tested on: zc4h2 KO zebrafish larvae; experiment: Heartbeat / cardiotoxicity in zc4h2 KO zebrafish larvae; assay type: in vivo, zebrafish (Danio rerio); settings: for cardiotoxicity: zebrafish larvae, judged from heartbeat
[6] = 2.5 mM PTZ, 5 dpf larvae, 8.58 μM compound 8 or 100 μM VPA, 1 h
[7] = 2.5 mM PTZ, 5 dpf larvae, 8.58 μM compound 8 or 100 μM VPA, 1 h, vs PTZ group
[8] = 2.5 mM PTZ alone vs control, 5 dpf larvae

## CCCC(CCC)C(=O)O [VPA, sodium valproate]
[1]; [6]
  distance spent in the inner area (thigmotaxis): significantly increased
  total duration of freezing: without significant changes
[1]; [7]
  average velocity (average speed travelled): significant decrease
  distance travelled (total and average): significant decrease
  number of freezing count: significantly reduced
  total velocity (total speed travelled): significant decrease

## O=c1onc(-c2cccs2)n1Cc1ccc(F)cc1Cl [GM90432, 4-(2-chloro-4-fluorobenzyl)-3-(2-thienyl)-1,2,4-oxadiazol-5(4H)-one]
[2]
  blood-brain barrier passage: effectively cross the blood-brain barrier

## CN1C(=O)CN=C(c2ccccc2)c2cc(Cl)ccc21 [diazepam]
[3]
  percentage of distance spent in the inner area: significantly increased

## O=C(/C=C/c1cc(F)cc(F)c1)c1ccc[nH]1 [Compound 8, (E)-3-(3,5-difluorophenyl)-1-(1H-pyrrol-2-yl)prop-2-en-1-one]
[4]; 21.44 μM, 24 hpf
  mortality at the beginning of the observation period: lethal
[4]; >12.86 μM, 24 hpf
  spontaneous tail coiling (STC): no tail movement
[4]; chosen from all toxicological parameters
  optimal safe concentration: 8.58 µM
[4]; exposure of 12.86 μM or more, 24–72 hpf
  cumulative mortality rate: > 80%
[4]; exposure up to 8.58 μM
  mortality compared to the control group: no significant difference
[4]; from 8.58 μM, 24 hpf
  spontaneous tail coiling (STC) compared to control: significant decrease
[4]; from 12.86 μM, 72 hpf
  hatching rate: decreased significantly
[1]; [6]
  distance spent in the inner area (thigmotaxis): significantly increased
  total duration of freezing: increased
[1]; [7]
  average velocity (average speed travelled): significant decrease
  number of freezing count: significant reduction
  total velocity (total speed travelled): significant decrease
[1]; PTZ-induced larvae
  convulsive behaviour: effective in reducing
[5]; 5 dpf larvae, 2 h incubation, vs control groups
  heartbeat (heartbeats/min): no significant difference
[5]
  cardiotoxicity: no cardiotoxic effects
[5]; listed as compound 8
  cardiotoxicity: no cardiotoxic effect; also recorded: no potential cardiotoxicity

## C1CCc2nnnn2CC1 [PTZ, pentylenetetrazol]
[1]; [8]
  distance and speed of zebrafish: significantly increased
  total number of freezes: significantly increased

— article PMC9958447 (Heliyon, 2023)
